Measurements from ChEMBL document CHEMBL5058577, “EUbOPEN Chemogenomics Library 2 (Multiplex)” (2022).

Test system: Fibroblast
Assay: Multiplex assay against human fibroblast
Assay type: toxicity, cell-based
How it was run: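 Live cells were stained at seeding with Hoechst33342, BioTracker Green Microtubule Cytoskeleton Dye, MitoTracker Red and Annexin V Alexa Fluor 680. Following compound addition, they were imaged on a CQ1 microscope at 37°C and 5% CO2 and gated by CellPathfinder machine learning into Hoechst high-intensity objects or normal cells, with normal cells split into healthy, pyknosed or fragmented nuclei and pyknosed cells into mitotic or apoptotic. Tubulin, mitochondrial-mass and membrane-permeability phenotypes are per cents of healthy-nucleus cells.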

[1] = 12 h, 1 µM, compound concentration 1 uM, replicate 1
[2] = 12 h, 1 µM, compound concentration 1 uM, replicate 2
[3] = 12 h, 10 µM, compound concentration 10 uM, replicate 1
[4] = 12 h, 10 µM, compound concentration 10 uM, replicate 2
[5] = 24 h, 1 µM, compound concentration 1 uM, replicate 1
[6] = 24 h, 1 µM, compound concentration 1 uM, replicate 2
[7] = 24 h, 10 µM, compound concentration 10 uM, replicate 1
[8] = 24 h, 10 µM, compound concentration 10 uM, replicate 2
[9] = 48 h, 1 µM, compound concentration 1 uM, replicate 1
[10] = 48 h, 1 µM, compound concentration 1 uM, replicate 2
[11] = 48 h, 10 µM, compound concentration 10 uM, replicate 1
[12] = 48 h, 10 µM, compound concentration 10 uM, replicate 2

For `N#Cc1c(N)nc(SCc2csc(-c3ccc(Cl)cc3)n2)c(C#N)c1-c1ccc(OCCO)cc1` [CAPADENOSON], the “Population Apoptotic (%)” value [1] was 43%, the “Population Fragmented Nuclei (%)” value [1] was 8% and the “Population Healthy Nuclei (%)” value [1] was 80%. For the same compound, the “Population Hoechst High Intensity Objects (%)” value [1] was 2%, the “Population Membrane Permeable-Phenotype (%)” value [1] was 0% and the “Population Mitochondria Different-Phenotype (%)” value [1] was 10%. For the same compound, the “Population Mitotic Cells (%)” value [1] was 56%, the “Population Normal (%)” value [1] was 97% and the “Population Pyknosed Nuclei (%)” value [1] was 11%. For the same compound, the “Population Tubulin-Different-Phenotype (%)” value [1] was 38%, the “Total Cell Count” value [1] was 139 and the “Population Apoptotic (%)” value [2] was 27%. For the same compound, the “Population Fragmented Nuclei (%)” value [2] was 30%, the “Population Healthy Nuclei (%)” value [2] was 43% and the “Population Hoechst High Intensity Objects (%)” value [2] was 1%. For the same compound, the “Population Membrane Permeable-Phenotype (%)” value [2] was 5%, the “Population Mitochondria Different-Phenotype (%)” value [2] was 11% and the “Population Mitotic Cells (%)” value [2] was 72%. The “Population Normal (%)” value [2] was 98%, the “Population Pyknosed Nuclei (%)” value [2] was 25% and the “Population Tubulin-Different-Phenotype (%)” value [2] was 55%. For the same compound, the “Total Cell Count” value [2] was 157, the “Population Apoptotic (%)” value [3] was 31% and the “Population Fragmented Nuclei (%)” value [3] was 23%. For the same compound, the “Population Healthy Nuclei (%)” value [3] was 50%, the “Population Hoechst High Intensity Objects (%)” value [3] was 1% and the “Population Membrane Permeable-Phenotype (%)” value [3] was 0%. The “Population Mitochondria Different-Phenotype (%)” value [3] was 10%, the “Population Mitotic Cells (%)” value [3] was 68% and the “Population Normal (%)” value [3] was 98%. For the same compound, the “Population Pyknosed Nuclei (%)” value [3] was 25%, the “Population Tubulin-Different-Phenotype (%)” value [3] was 80% and the “Total Cell Count” value [3] was 172. For the same compound, the “Population Apoptotic (%)” value [4] was 41%, the “Population Fragmented Nuclei (%)” value [4] was 41% and the “Population Healthy Nuclei (%)” value [4] was 29%. The “Population Hoechst High Intensity Objects (%)” value [4] was 8%, the “Population Membrane Permeable-Phenotype (%)” value [4] was 20% and the “Population Mitochondria Different-Phenotype (%)” value [4] was 14%. The “Population Mitotic Cells (%)” value [4] was 58%, the “Population Normal (%)” value [4] was 91% and the “Population Pyknosed Nuclei (%)” value [4] was 29%. The “Population Tubulin-Different-Phenotype (%)” value [4] was 97%, the “Total Cell Count” value [4] was 128 and the “Population Apoptotic (%)” value [5] was 72%. For the same compound, the “Population Fragmented Nuclei (%)” value [5] was 11%, the “Population Healthy Nuclei (%)” value [5] was 80% and the “Population Hoechst High Intensity Objects (%)” value [5] was 1%. The “Population Membrane Permeable-Phenotype (%)” value [5] was 0%, the “Population Mitochondria Different-Phenotype (%)” value [5] was 5% and the “Population Mitotic Cells (%)” value [5] was 27%. For the same compound, the “Population Normal (%)” value [5] was 98%, the “Population Pyknosed Nuclei (%)” value [5] was 8% and the “Population Tubulin-Different-Phenotype (%)” value [5] was 34%. For the same compound, the “Total Cell Count” value [5] was 139, the “Population Apoptotic (%)” value [6] was 48% and the “Population Fragmented Nuclei (%)” value [6] was 35%. The “Population Healthy Nuclei (%)” value [6] was 44%, the “Population Hoechst High Intensity Objects (%)” value [6] was 4% and the “Population Membrane Permeable-Phenotype (%)” value [6] was 6%. For the same compound, the “Population Mitochondria Different-Phenotype (%)” value [6] was 20%, the “Population Mitotic Cells (%)” value [6] was 51% and the “Population Normal (%)” value [6] was 95%. For the same compound, the “Population Pyknosed Nuclei (%)” value [6] was 20%, the “Population Tubulin-Different-Phenotype (%)” value [6] was 71% and the “Total Cell Count” value [6] was 148. For the same compound, the “Population Apoptotic (%)” value [7] was 38%, the “Population Fragmented Nuclei (%)” value [7] was 26% and the “Population Healthy Nuclei (%)” value [7] was 52%. The “Population Hoechst High Intensity Objects (%)” value [7] was 2%, the “Population Membrane Permeable-Phenotype (%)” value [7] was 0% and the “Population Mitochondria Different-Phenotype (%)” value [7] was 26%. The “Population Mitotic Cells (%)” value [7] was 61%, the “Population Normal (%)” value [7] was 97% and the “Population Pyknosed Nuclei (%)” value [7] was 20%. The “Population Tubulin-Different-Phenotype (%)” value [7] was 67%, the “Total Cell Count” value [7] was 179 and the “Population Apoptotic (%)” value [8] was 41%. For the same compound, the “Population Fragmented Nuclei (%)” value [8] was 43%, the “Population Healthy Nuclei (%)” value [8] was 28% and the “Population Hoechst High Intensity Objects (%)” value [8] was 6%. For the same compound, the “Population Membrane Permeable-Phenotype (%)” value [8] was 17%, the “Population Mitochondria Different-Phenotype (%)” value [8] was 25% and the “Population Mitotic Cells (%)” value [8] was 58%. For the same compound, the “Population Normal (%)” value [8] was 93%, the “Population Pyknosed Nuclei (%)” value [8] was 27% and the “Population Tubulin-Different-Phenotype (%)” value [8] was 94%. The “Total Cell Count” value [8] was 131, the “Population Apoptotic (%)” value [9] was 88% and the “Population Fragmented Nuclei (%)” value [9] was 16%. For the same compound, the “Population Healthy Nuclei (%)” value [9] was 77%, the “Population Hoechst High Intensity Objects (%)” value [9] was 2% and the “Population Membrane Permeable-Phenotype (%)” value [9] was 0%. For the same compound, the “Population Mitochondria Different-Phenotype (%)” value [9] was 7%, the “Population Mitotic Cells (%)” value [9] was 11% and the “Population Normal (%)” value [9] was 97%. For the same compound, the “Population Pyknosed Nuclei (%)” value [9] was 6%, the “Population Tubulin-Different-Phenotype (%)” value [9] was 37% and the “Total Cell Count” value [9] was 147. The “Population Apoptotic (%)” value [10] was 69%, the “Population Fragmented Nuclei (%)” value [10] was 38% and the “Population Healthy Nuclei (%)” value [10] was 43%. The “Population Membrane Permeable-Phenotype (%)” value [10] was 6%, the “Population Mitochondria Different-Phenotype (%)” value [10] was 12% and the “Population Mitotic Cells (%)” value [10] was 30%. For the same compound, the “Population Pyknosed Nuclei (%)” value [10] was 17%, the “Population Tubulin-Different-Phenotype (%)” value [10] was 60% and the “Total Cell Count” value [10] was 151. For the same compound, the “Population Apoptotic (%)” value [11] was 81%, the “Population Fragmented Nuclei (%)” value [11] was 32% and the “Population Healthy Nuclei (%)” value [11] was 53%. The “Population Hoechst High Intensity Objects (%)” value [11] was 2%, the “Population Membrane Permeable-Phenotype (%)” value [11] was 0% and the “Population Mitochondria Different-Phenotype (%)” value [11] was 32%. For the same compound, the “Population Mitotic Cells (%)” value [11] was 18%, the “Population Normal (%)” value [11] was 97% and the “Population Pyknosed Nuclei (%)” value [11] was 14%. For the same compound, the “Population Tubulin-Different-Phenotype (%)” value [11] was 78%, the “Total Cell Count” value [11] was 187 and the “Population Apoptotic (%)” value [12] was 36%. The “Population Fragmented Nuclei (%)” value [12] was 57%, the “Population Healthy Nuclei (%)” value [12] was 29% and the “Population Hoechst High Intensity Objects (%)” value [12] was 0%. The “Population Membrane Permeable-Phenotype (%)” value [12] was 11%, the “Population Mitochondria Different-Phenotype (%)” value [12] was 30% and the “Population Mitotic Cells (%)” value [12] was 63%. The “Population Normal (%)” value [12] was 100%, the “Population Pyknosed Nuclei (%)” value [12] was 13% and the “Population Tubulin-Different-Phenotype (%)” value [12] was 95%. For the same compound, the “Total Cell Count” value [12] was 142.
